Results as given in ChEMBL document CHEMBL1133118 (J Med Chem, 2000).
pIC50, pKi: −log10 of the molar value.

Key:
[1] = target: T1, Adenosine receptor A2b (Homo sapiens, UniProt P29275); test: Displacement of [3H]DPCPX from Adenosine A2b receptor expressed in […]; range 183-278; assay type: cell-based
T1 sequence (P29275 whole entry): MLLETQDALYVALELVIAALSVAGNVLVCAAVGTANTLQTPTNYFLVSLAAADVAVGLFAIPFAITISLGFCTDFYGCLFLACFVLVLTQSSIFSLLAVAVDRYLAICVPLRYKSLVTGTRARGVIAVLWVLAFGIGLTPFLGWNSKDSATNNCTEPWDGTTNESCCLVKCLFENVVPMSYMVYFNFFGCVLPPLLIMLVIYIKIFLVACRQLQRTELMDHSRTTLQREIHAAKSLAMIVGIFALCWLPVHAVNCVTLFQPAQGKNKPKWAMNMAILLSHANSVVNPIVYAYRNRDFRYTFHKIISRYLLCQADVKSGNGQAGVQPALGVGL

[2] = target: T2, Adenosine receptor A3 (Homo sapiens) (UniProt P0DMS8); test: Percentage of blockade by 1 uM of the inhibition by 100 nM IB-MECA-inhibited cAMP accumulation in CHO cells expressing human adenosine A3 receptor.; assay type: functional, cell-based
T2 sequence (whole entry): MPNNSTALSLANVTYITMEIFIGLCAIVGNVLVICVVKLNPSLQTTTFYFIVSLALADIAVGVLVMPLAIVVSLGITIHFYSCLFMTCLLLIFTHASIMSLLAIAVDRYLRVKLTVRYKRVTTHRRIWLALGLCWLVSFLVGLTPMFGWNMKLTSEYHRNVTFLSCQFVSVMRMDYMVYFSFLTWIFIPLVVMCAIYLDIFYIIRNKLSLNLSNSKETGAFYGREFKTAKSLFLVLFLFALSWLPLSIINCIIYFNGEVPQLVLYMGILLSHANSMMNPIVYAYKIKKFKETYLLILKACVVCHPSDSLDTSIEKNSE
Procedure, shortened: (§1)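 CHO cells stably expressing human A3 receptor; membranes in 50 mM Tris HCl, 10 mM MgCl2, 1 mM EDTA pH 7.4 with 5 μM GTP, 0.5 mM […] and 2.0 IU/mL adenosine deaminase. Preincubated 10 min at 37 °C, then IB-MECA (100 nM) and/or antagonist with 1 mM ATP and 10 μM forskolin for 10 min. Boiled 2 min. cAMP read by [3H]cAMP competition with adrenal binding protein.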

[3] = target: T3, Adenosine receptor A3 (Homo sapiens, UniProt P0DMS8); test: Displacement of [3H]MRE3008-F20 from human adenosine A3 receptor expressed in CHO cells; range 51-70; assay type: cell-based
T3 sequence (P0DMS8 whole entry): T2 sequence (whole entry)

[4] = target: Adenosine receptors; A1 & A3 (Homo sapiens) (UniProt P30542+P0DMS8); test: Ratio of binding affinity of human A1 receptor to that of human A3 receptor; assay type: protein assay
Procedure, shortened: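 Ki ratio from displacement in CHO membranes, 6–8 concentrations, n=3-6, filtration counting. A1: 1 nM [3H]DPCPX, 50 μg protein, 120 min at 25 °C, nonspecific with 10 μM CHA. A3: 1 nM [3H]MRE3008-F20, 50 μg protein, Tris/10 mM MgCl2 pH 7.4, 120 min at 4 °C, nonspecific with 1 μM MRE3008-F20.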

[5] = target: Adenosine receptors; A2b & A3 (Homo sapiens) (UniProt P29275+P0DMS8); test: Ratio of binding affinity of human A2B receptor to that of human A3 receptor; assay type: protein assay
Procedure, shortened: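 Ki ratio, n=3-6, 6–8 concentrations. A2B in HEK-293 membranes (20 μg): 40 nM [3H]DPCPX, 50 mM Tris HCl, 10 mM MgCl2, 1 mM EDTA, 0.1 mM benzamidine pH 7.4, 2 IU/mL adenosine deaminase, 60 min at 25 °C, nonspecific with 100 μM NECA. A3 in CHO membranes (50 μg): 1 nM [3H]MRE3008-F20, 120 min at 4 °C.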

[6] = target: T1, Adenosine receptor A2b; test: Displacement of [3H]DPCPX from Adenosine A2b receptor expressed in CHO cells; assay type: cell-based
[7] = target: T4, Adenosine receptor A2a (Homo sapiens, UniProt P29274); test: Displacement of [3H]-SCH- 58261 from human adenosine A2A receptor expressed in CHO cells; assay type: cell-based
T4 sequence (P29274 whole entry): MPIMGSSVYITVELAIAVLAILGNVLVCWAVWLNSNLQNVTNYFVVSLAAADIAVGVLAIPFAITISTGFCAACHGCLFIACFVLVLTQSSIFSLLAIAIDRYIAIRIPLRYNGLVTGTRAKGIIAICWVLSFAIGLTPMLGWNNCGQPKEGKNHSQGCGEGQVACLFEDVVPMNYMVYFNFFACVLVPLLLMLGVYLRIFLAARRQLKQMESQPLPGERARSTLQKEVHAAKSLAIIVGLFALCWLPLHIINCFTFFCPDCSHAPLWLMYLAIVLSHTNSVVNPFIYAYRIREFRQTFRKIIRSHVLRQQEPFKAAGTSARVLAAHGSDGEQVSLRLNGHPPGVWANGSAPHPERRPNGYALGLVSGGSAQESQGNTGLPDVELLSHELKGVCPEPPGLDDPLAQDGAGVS

[8] = target: T3, Adenosine receptor A3; test: Displacement of [3H]MRE3008-F20 from human adenosine A3 receptor expressed in CHO cells; range 34-76; assay type: cell-based
[9] = target: T5, Adenosine receptor A1 (Homo sapiens, UniProt P30542); test: Displacement of [3H]DPCPX from human adenosine A1 receptor expressed in CHO cells; range 2894-3460; assay type: cell-based
T5 sequence (P30542 whole entry): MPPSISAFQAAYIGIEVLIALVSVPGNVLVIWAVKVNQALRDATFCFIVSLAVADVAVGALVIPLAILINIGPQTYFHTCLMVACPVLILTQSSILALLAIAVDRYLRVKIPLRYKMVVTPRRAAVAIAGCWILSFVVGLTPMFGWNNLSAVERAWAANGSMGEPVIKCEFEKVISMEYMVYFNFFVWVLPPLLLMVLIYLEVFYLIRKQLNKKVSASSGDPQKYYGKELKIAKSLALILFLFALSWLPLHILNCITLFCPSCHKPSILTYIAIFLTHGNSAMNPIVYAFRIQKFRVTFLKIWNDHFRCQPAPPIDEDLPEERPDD

[10] = target: T3, Adenosine receptor A3; test: Displacement of [3H]MRE3008-F20 from human adenosine A3 receptor expressed in CHO cells; range 0.32-0.74; assay type: cell-based
[11] = target: T4, Adenosine receptor A2a; test: Displacement of [3H]-SCH- 58261 from human adenosine A2A receptor expressed in CHO cells; range 150-207; assay type: cell-based
[12] = target: T1, Adenosine receptor A2b; test: Displacement of [3H]DPCPX from Adenosine A2b receptor expressed in […]; range 1770-2327; assay type: cell-based
[13] = target: T3, Adenosine receptor A3; test: Inhibition of cAMP accumulation in CHO cells expressing human adenosine A3 receptor; range 3.5-7.6; assay type: functional, cell-based
[14] = target: T2, Adenosine receptor A3 (Homo sapiens); test: Percent reversal of 100 nM IB-MECA-inhibited cAMP accumulation in CHO cells expressing human adenosine A3 receptor at 1 uM; range 73-110; assay type: functional, cell-based; procedure, shortened: as §1
[15] = target: T5, Adenosine receptor A1; test: Displacement of [3H]-DPCPX from human adenosine A1 receptor expressed in CHO cells; […]; assay type: cell-based
[16] = target: T5, Adenosine receptor A1; test: Displacement of [3H]DPCPX from human adenosine A1 receptor expressed in CHO cells; range 123-160; assay type: cell-based
[17] = target: T3, Adenosine receptor A3; test: biochemical
[18] = target: T1, Adenosine receptor A2b; test: Displacement of [3H]DPCPX from Adenosine A2b receptor expressed in HEK-293 cells; range 44-58
[19] = target: T4, Adenosine receptor A2a; test: Displacement of [3H]-SCH- 58261 from human adenosine A2A receptor expressed in CHO cells; range 17-24; assay type: cell-based
Procedure, shortened: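 CHO membranes expressing human A2A receptor (50 μg protein) in 50 mM Tris HCl, 10 mM MgCl2, pH 7.4, competed against [3H]SCH 58261. At least 6–8 test concentrations were used, with 60 min incubation at 25 °C. Nonspecific binding defined by 50 μM NECA; n=3-6.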

[20] = target: T5, Adenosine receptor A1; test: Displacement of [3H]DPCPX from human adenosine A1 receptor expressed in CHO cells; range 327-462; assay type: cell-based
[21] = target: T3, Adenosine receptor A3; test: biochemical; remark: listed apart in the source
[22] = target: T4, Adenosine receptor A2a; test: Displacement of [3H]-SCH- 58261 from human adenosine A2A receptor expressed in CHO cells; range 3420-3788; assay type: cell-based
[23] = target: T1, Adenosine receptor A2b; test: Displacement of [3H]DPCPX from Adenosine A2b receptor expressed in […]; range 1681-1961; assay type: cell-based

**Q.** With `O=C(Nc1cccc(Cl)c1)Nc1nc2nn(CCCc3ccccc3)cc2c2nc(-c3ccco3)nn12` as the molecule, how does the pKi [1] read?
**A.** 6.65

**Q.** And the inhibition [2]?
**A.** 39%

**Q.** And the pKi [3]?
**A.** 7.22

**Q.** And the Ratio [4]?
**A.** 25

**Q.** And the Ratio [5]?
**A.** 3.7

**Q.** What does the source list for `O=C(Nc1cccc(Cl)c1)Nc1nc2nn(CCc3cccc4ccccc34)cc2c2nc(-c3ccco3)nn12`?
**A.** inhibition [2]: 40%; pKi [6]: < 5.00; pKi [7]: < 5.00; Ratio [4]: 62; pKi [8]: 7.29; pKi [9]: 5.50; Ratio [5]: > 196

**Q.** With `C=CCn1cc2c(nc(NC(=O)Nc3ccc(OC)cc3)n3nc(-c4ccco4)nc23)n1` as the molecule, how does the pKi [10] read?
**A.** 9.32

**Q.** And the pKi [11]?
**A.** 6.75

**Q.** What about the pKi [12] of the same molecule?
**A.** 5.69

**Q.** And the Ratio [4]?
**A.** 3190

**Q.** And the pIC50 [13]?
**A.** 8.29

**Q.** And the inhibition [14]?
**A.** 90%

**Q.** What about the pKi [15] of the same molecule?
**A.** 5.82

**Q.** And the Ratio [5]?
**A.** 4230

**Q.** What does the source list for `Nc1nc2n[nH]cc2c2nc(-c3ccco3)nn12`?
**A.** pKi [16]: 6.85; pKi [17]: 6.46; pKi [18]: 7.29; pKi [19]: 7.70; inhibition [2]: 24%; Ratio [4]: 0.4; Ratio [5]: 0.15

**Q.** With `O=C(Nc1cccc(Cl)c1)Nc1nc2nn(CCc3cc(Br)c(Br)cc3Br)cc2c2nc(-c3ccco3)nn12` as the molecule, how does the pKi [20] read?
**A.** 6.41

**Q.** What about the pKi [21] of the same molecule?
**A.** 7.15

**Q.** What about the inhibition [2] of the same molecule?
**A.** 32%

**Q.** And the Ratio [4]?
**A.** 5.5

**Q.** What about the pKi [22] of the same molecule?
**A.** 5.44

**Q.** And the pKi [23]?
**A.** 5.74

**Q.** And the Ratio [5]?
**A.** 26
